Measurements from different studies.
Protocols differ between the studies behind these lines.
Cell line: HCT-116
Effect on: cell growth or viability

SMILES | method | time | IC50
CC(C)c1ccc(/C=C2\N=C(SCC(=O)c3ccccc3)N(c3ccccc3)C2=O)cc1 | MTT |  | 83.7 µg/mL
O=C1CS/C(=N\c2ccccc2O)N1c1nnc(-c2ccc(C(F)(F)F)cc2/N=C2\SCC(=O)N2c2ccccc2O)s1 | MTT |  | 40.5 µM
COc1ccc(NC(=S)N/N=C/c2cccc3cc4ccccc4nc23)cc1 | MTT | 48 h | > 50 µM
CC(C)c1cccc(C(C)C)c1N=C1C(=O)N(Cc2ccccc2)c2ccccc21 | MTT | 48 h | 11.7 µM
C#Cc1cccc(Nc2ncnc3cc(OCCOC)c(OCCOC)cc23)c1 | LDH | 48 h | 5.14 µM
COc1cccc2c1C(=O)c1c(O)c3c(c(O)c1C2=O)C[C@@](O)(C(=O)CO)C[C@@H]3O[C@H]1C[C@H](N)[C@H](O)[C@H](C)O1 | MTT |  | 4.12 µg/mL
CC(C)c1cccc(C(C)C)c1N=C1C(=O)N(Cc2cccc(Cl)c2)c2ccccc21 | MTT | 48 h | 22.4 µM
Cc1cc2c(C(N)=O)cncc2n1-c1nc2c(c(NCc3ccccc3)n1)CCCN2 | ATP luminescence | 72 h | 1.2 µM
O=C1C(=Nc2ccc(Cl)cc2)c2ccccc2N1Cc1ccc([N+](=O)[O-])cc1 | MTT | 48 h | 1.75 µM
CONC(=O)Cc1c(C)n(-c2nc3c(c(NCc4ccccc4)n2)CCCN3)c2ccccc12 | ATP luminescence | 72 h | 4.2 µM
O=C(CCc1ccc(Cl)cc1)N1C(=O)C(=Nc2ccc(Cl)cc2Br)c2ccccc21 | MTT | 48 h | 23.2 µM
CC(=O)O[C@@H]1[C@@H](OC(C)=O)[C@H](OC(C)=O)CO[C@H]1n1cc(Cn2c(C(=O)/C=C/c3ccc(F)cc3)nc3ccccc32)nn1 | LDH | 48 h | 9.97 µM
COc1cccc2c1C(=O)c1c(O)c3c(c(O)c1C2=O)C[C@@](O)(C(=O)CO)C[C@@H]3O[C@H]1C[C@H](N)[C@H](O)[C@H](C)O1 | ATP luminescence | 72 h | 0.98 µM
Cc1cc2c(C(N)=O)nccc2n1-c1nc2c(c(NCc3ccccc3)n1)CCCN2 | ATP luminescence | 72 h | 2.3 µM
N#Cc1ccc(-c2cc(COc3cc(C(F)(F)F)nc4ccccc34)on2)cc1 | MTS | 72 h | > 100 µM
Cc1cc(Cn2ccnc2)nn1C | MTT | 24 h | 241 µM
O=[N+]([O-])c1cc(I)c(O)c(C=NNc2ccccc2)c1 | MTT | 24 h | 6.34 µM
O=C1Nc2ccccc2C1=Nc1ccccc1I | MTT | 48 h | 31.5 µM
Cc1cc2c(C(N)=O)cccc2n1-c1nc(NCc2ccccc2)c2c(n1)NC(C)CC2 (stereo not shown) | ATP luminescence | 72 h | 0.9 µM
O=C1C(=Nc2ccc(Cl)cc2)c2ccccc2N1Cc1cccc(Cl)c1 | MTT | 48 h | 7.71 µM
O=C(C=Cc1cccs1)c1ccc(OCCOc2ccc(C(=O)C=Cc3cccs3)cc2)cc1 | MTT | 48 h | 18.1 µM
O=[N+]([O-])c1cc(Br)c(O)c(C=NNc2ccccc2)c1 | MTT | 24 h | 11.7 µM
O=C1/C(=C/c2ccc3ccccc3c2O)NC(=S)N1c1ccccc1 | MTT |  | 7.25 µg/mL
COc1cccc2c1C(=O)c1c(O)c3c(c(O)c1C2=O)C[C@@](O)(C(=O)CO)C[C@@H]3O[C@H]1C[C@H](N)[C@H](O)[C@H](C)O1 | MTT | 24 h | 10.5 µM
Fc1ccc2c(-c3nnc(Cc4ccccc4)s3)nn(Cc3ccc(Cl)cc3Cl)c2c1 |  | 48 h | 85.1 µM
Cc1cccc([N+](=O)[O-])c1N=C1SCC(=O)N1c1nnc(-c2ccc(C(F)(F)F)cc2N=C2SCC(=O)N2c2c(C)cccc2[N+](=O)[O-])s1 | MTT |  | 61.2 µM
COc1ccc(N(Cc2csc(-c3ccccc3)n2)C(=O)CCCCCC(=O)NO)cc1 | MTT | 72 h | 1.12 µM
CC1(P2(=O)CCCCC2)C=CCC=C1 | MTT | 72 h | > 100 µM

SMILES | method | time | IC50
O=C1CS/C(=N\c2cc(C(F)(F)F)ccc2-c2nnc(N3C(=O)CS/C3=N\c3cc(O)cc(Br)c3)s2)N1c1cc(O)cc(Br)c1 | MTT |  | 78.1 µM
N/C(=N\O)c1ccc(-c2cc(CNc3cccc4cccnc34)on2)cc1 | MTS | 72 h | > 100 µM
Cc1c2c(nn1C)CSCc1cc(n(C)n1)CSc1cc(c3ccccc3c1)OCCCc1c(C(=O)O)n(C)c3c-2c(Cl)ccc13 | CCK-8 |  | 25 µM
CC(=O)c1nc2ccccc2n1Cc1cn([C@@H]2O[C@H](CO)[C@H](O)[C@H](O)[C@H]2O)nn1 | LDH | 48 h | 8.68 µM
Clc1ccc(Cn2nc(-c3nc(-c4ccccc4)no3)c3ccccc32)c(Cl)c1 |  | 48 h | 324 µM
Cc1ccc(CN2C(=O)C(=Nc3cccc(C)c3)c3ccccc32)cc1 | MTT | 48 h | 0.39 µM
c1ccc(-c2cc(CNc3cccc4cccnc34)on2)cc1 | MTS | 72 h | > 100 µM
Fc1ccc2c(-c3ncc(-c4ccccc4)o3)nn(Cc3ccccc3)c2c1 |  | 48 h | 82.6 µM
Cc1cc(NS(=O)(=O)c2ccc(NC(=O)/C(C#N)=C/c3ccncc3)cc2)no1 | MTT | 48 h | 187 µM
COc1cc([C@@H]2c3cc4c(cc3[C@@H](O[C@@H]3O[C@@H]5CO[C@@H](C)O[C@H]5[C@H](O)[C@H]3O)[C@H]3COC(=O)[C@H]23)OCO4)cc(OC)c1O | MTS | 72 h | 0.59 µM
O=C(C=Cc1ccc(OCCCOc2ccc(C=CC(=O)c3cccs3)cc2)cc1)c1cccs1 | MTT | 48 h | 120 µM
O=[N+]([O-])c1cc(I)c(O)c(C=NNc2ccc(Cl)cc2)c1 | MTT | 24 h | 13.9 µM
FC(F)(F)c1cc(OCc2cc(-c3ccc(Cl)cc3Cl)no2)c2ccccc2n1 | MTS | 72 h | > 100 µM
O=[N+]([O-])c1ccc(NC(=S)N/N=C/c2cccc3cc4ccccc4nc23)cc1 | MTT | 48 h | > 50 µM
Fc1ccc2c(-c3nnc(Cc4ccccc4)[nH]3)nn(Cc3ccc(Cl)cc3Cl)c2c1 |  | 48 h | 22 µM
COc1cccc2c1C(=O)c1c(O)c3c(c(O)c1C2=O)C[C@@](O)(C(=O)CO)C[C@@H]3O[C@H]1C[C@H](N)[C@H](O)[C@H](C)O1 | MTT | 72 h | 0.2 µM
c1ccc(-c2noc(-c3nn(Cc4ccncc4)c4ccccc34)n2)cc1 |  | 48 h | 47.5 µM
O=C(CSc1nc2ccccc2s1)N/N=C/c1ccc(OCC(=O)Nc2cccc(Cl)c2)cc1 | MTS | 72 h | > 100 µM
c1ccc(Cc2nnc(-c3nn(Cc4ccccc4)c4ccccc34)o2)cc1 |  | 48 h | 15.1 µM
O=c1[nH]cc(F)c(=O)[nH]1 | MTT | 48 h | 17 µM
O=C1CS/C(=N\c2cc(C(F)(F)F)ccc2-c2nnc(N3C(=O)CS/C3=N\c3ccc(F)cc3)s2)N1c1ccc(F)cc1 | MTT |  | 21.2 µM
O=C(CSc1nc2ccccc2s1)N/N=C/c1ccc(OCC(=O)Nc2cccc([N+](=O)[O-])c2)cc1 | MTS | 72 h | 13.3 µM
O=[N+]([O-])c1cc(I)c(O)c(C=NNc2ccc(Br)cc2)c1 | MTT | 24 h | 15.3 µM
O=C1CS/C(=N\c2cc(C(F)(F)F)ccc2-c2nnc(N3C(=O)CS/C3=N\c3cccc(Cl)c3)s2)N1c1cccc(Cl)c1 | MTT |  | 57.1 µM
O=C1C(=Nc2ccc(Cl)cc2)c2ccccc2N1Cc1ccc(Br)cc1 | MTT | 48 h | 21.4 µM
Cc1ccc(NC(=O)Cn2cc(COc3ncnc4[nH]cnc34)nn2)c(C)c1 | MTT |  | > 100 µM
CCOC(=O)c1cc(C)n(Cn2cnc3ccccc32)n1 | MTT | 24 h | 47.9 µM
